Measured values of several laboratories.
Each line is one published result; the experiments were not run side by side.
Organism: Staphylococcus aureus

| Compound | observed | technique | strain | tested at | time | quantity | value |
| --- | --- | --- | --- | --- | --- | --- | --- |
| O=C1NC(=S)N/C1=C\c1ccc(-c2ccc(N(c3ccccc3)c3ccccc3)cc2)c2ccccc12 | microbial killing | broth dilution | ATCC43300 |  |  | MBC | > 1000 µg/mL |
| COc1ccc2nc(-n3nc(CC(C)C)c4c3-c3ccccc3C4=O)sc2c1 | microbial growth | well diffusion | NCIM5021 | 125 µg/mL |  | inhibition zone | 12 mm |
| CN[C@H](CC(C)C)C(=O)N[C@H]1C(=O)N[C@@H](CC(N)=O)C(=O)N[C@H]2C(=O)N[C@H]3C(=O)N[C@H](C(=O)N[C@H](C(=O)O)c4cc(O)cc(O)c4-c4cc3ccc4O)[C@H](O)c3ccc(c(Cl)c3)Oc3cc2cc(c3O[C@@H]2O[C@H](CO)[C@@H](O)[C@H](O)[C@H]2O[C@H]2C[C@](C)(N)[C@H](O)[C@H](C)O2)Oc2ccc(cc2Cl)[C@H]1O | microbial growth | disc diffusion | ATCC29213 | 250 µg/disc | 24 h | inhibition zone | 21 mm |
| O=C1NC(=S)S/C1=C\c1c2ccccc2c(-c2ccc(N(c3ccccc3)c3ccccc3)cc2)c2ccccc12 | microbial killing | broth dilution | ATCC25923 |  |  | MBC | > 1000 µg/mL |
| O=C1Nc2ccccc2/C1=C1/Nc2ccccc2C1=O | microbial growth |  | NCTC8325 |  |  | MIC | > 30 µM |
| COc1ccc2nc(-n3nc(C)c4c3-c3ccccc3C4=O)sc2c1 | microbial growth | well diffusion | NCIM5021 | 1000 µg/mL |  | inhibition zone | 13 mm |
| N#CC[C@H](C1CCCC1)n1cc(-c2ncnc3[nH]ccc23)cn1 | microbial growth |  | NCTC8325 |  |  | MIC | > 30 µM |
| O=C(O)CN1C(=O)/C(=C/c2ccc(-c3ccc(N(c4ccccc4)c4ccccc4)cc3)c3ccccc23)NC1=S | microbial killing | broth dilution | ATCC6538 |  |  | MBC | > 1000 µg/mL |
| CN1CC[C@H](c2c(O)cc(O)c3c(=O)cc(-c4ccccc4Cl)oc23)[C@H](O)C1 | microbial growth |  | NCTC8325 |  |  | MIC | > 30 µM |
| [H]/N=C(/N)N[C@H]1[C@H](O)[C@@H](O)[C@H](O[C@@H]2O[C@@H](C)[C@](O)(C=O)[C@H]2O[C@@H]2O[C@@H](CO)[C@H](O)[C@@H](O)[C@@H]2NC)[C@@H](N/C(N)=N\[H])[C@@H]1O | microbial growth | well diffusion | NCIM5021 | 500 µg/mL |  | inhibition zone | 22 mm |
